In ChEMBL document CHEMBL1152669, “New R/S-3,4-dihydro-2,2-dimethyl-2H-1-benzopyrans as K(ATP) channel openers: modulation of the 4-position” (Bioorg Med Chem, 2009):
Calls of active or inactive are those of the source. The rule behind the calls is not given here.

Experiments:
Rattus norvegicus [1] = species: Rattus norvegicus; experiment: Channel opening activity at KATP channel in Wistar rat pancreatic islets assessed as glucose-induced residual insulin secretion at 10 uM after 90 mins by radioimmunology
Method in brief: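 Islets from adult fed rats, groups of 10, preincubated 30 min at 37 °C in bicarbonate salt medium with 2.8 mM glucose, 0.5% dialyzed albumin, O2/CO2 gassed. Then incubated 90 min at 37 °C with 16.7 mM glucose plus drug. Insulin by radioimmunoassay against rat insulin standard; expressed as % of drug-free 16.7 mM glucose control; mean ± SEM (n).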

Rattus norvegicus [2] = species: Rattus norvegicus; experiment: Channel opening activity at KATP channel in Wistar rat pancreatic islets assessed as glucose-induced residual insulin secretion at 1 uM after 90 mins by radioimmunology
[3] = Channel opening activity at KATP channel in Wistar rat endothelium-denuded aortic ring assessed as relaxation of KCl-induced contraction; assay type: tissue-based; settings: Aorta
Method in brief: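 Thoracic aortic rings (3–4 mm, endothelium-free) from adult fed rats, 37 °C, O2/CO2 95/5 gassed; isometric tension. After 60 min equilibration, contracted with 30 mM KCl; once stable, drug added cumulatively to maximal relaxation or 300 µM. Relaxation as % of KCl contraction; EC50 (50% inhibition of plateau) from dose–response curves; mean ± SEM (n).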

Rattus norvegicus [4] = species: Rattus norvegicus; experiment: Channel opening activity at KATP channel in Wistar rat pancreatic islets assessed as increase in rubidium outflow at 10 uM by scintillation counting
Method in brief: (§1)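 Groups of 100 islets from adult fed rats loaded 60 min at 37 °C with 86Rb in bicarbonate medium with 16.7 mM glucose and 0.5% albumin, washed three times, then perifused at 1.0 mL/min. Effluent collected in 1-min fractions from min 31 to 90, counted by scintillation along with final islet content. Output as fractional outflow rate (% of islet content per min). Glibenclamide 10 µM used as KATP blocker.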

Rattus norvegicus [5] = species: Rattus norvegicus; experiment: Channel opening activity at KATP channel in Wistar rat pancreatic islets assessed as increase in rubidium outflow at 10 uM by scintillation counting in presence of glibenclamide; method in brief: as §1

Row | Structure (SMILES) | Activity (Rattus norvegicus [1]) [%] | Activity (Rattus norvegicus [2]) [%] | EC50 [3] [nM] | Activity (Rattus norvegicus [4]) | Activity (Rattus norvegicus [5])
1 | CC1(C)CC(NC(=S)Nc2ccc(C#N)cc2)c2cc(Br)ccc2O1 (stereo unspecified) | 11.7 | 57.5 | > 10000 |  | 
2 | CS/C(=N\c1ccc(Cl)cc1)NC1CC(C)(C)Oc2ccc(Br)cc21 (stereo unspecified) | 40.8 | 89.4 | > 10000 |  | 
3 | CC1(C)CC(NC(=S)Nc2ccc([N+](=O)[O-])cc2)c2cc(Br)ccc2O1 (stereo unspecified) | 13.5 | 61.3 | > 10000 | Active | inactive
4 | CC1(C)CC(NC(=S)Nc2ccc([N+](=O)[O-])cc2)c2cc(Cl)ccc2O1 (stereo unspecified) | 10.3 | 67.3 | > 10000 |  | 
5 | CC1(C)CC(NC(=S)Nc2ccsc2)c2cc(Br)ccc2O1 (stereo unspecified) | 44 |  | > 10000 |  | 
6 | CC1=Nc2ccc(Cl)cc2S(=O)(=O)N1 | 73.9 | 87.5 |  |  | 
7 | CC1(C)CC(NC(=S)Nc2ccc(C#N)cc2)c2cc(F)ccc2O1 (stereo unspecified) | 12 | 64.7 | > 3000 |  | 
8 | CC1(C)CC(NC(=S)Nc2cccc([N+](=O)[O-])c2)c2cc(Br)ccc2O1 (stereo unspecified) | 13.5 | 64.3 | > 10000 |  | 
9 | CC1(C)CC(NC(=S)Nc2cccc([N+](=O)[O-])c2)c2cc(Cl)ccc2O1 (stereo unspecified) | 14.4 | 64.3 | > 3000 |  | 
10 | CC1(C)CC(NC(=S)Nc2ccsc2)c2cc(Cl)ccc2O1 (stereo unspecified) | 51.9 |  | > 3000 |  | 
11 | CC1(C)CC(NC(=S)Nc2ccc(C#N)cc2)c2cc(Cl)ccc2O1 (stereo unspecified) | 10.6 | 47.8 | > 10000 |  | 
12 | CS/C(=N\c1cccc(C#N)c1)NC1CC(C)(C)Oc2ccc(Br)cc21 (stereo unspecified) | 37.7 | 93.7 | > 30000 |  | 

Second part, the molecule after the results:

Row | Activity (Rattus norvegicus [1]) [%] | Activity (Rattus norvegicus [2]) [%] | EC50 [3] [nM] | Activity (Rattus norvegicus [4]) | Activity (Rattus norvegicus [5]) | Structure (SMILES)
13 | 11.5 | 76.1 | > 3000 |  |  | CC1(C)CC(NC(=S)Nc2cccc([N+](=O)[O-])c2)c2cc(F)ccc2O1 (stereo unspecified)
14 | 94.4 | 95.3 | 130 |  |  | CC1(C)Oc2ccc(C#N)cc2C(N2CCCC2=O)C1O (racemic) [CROMAKALIM]
15 | 14.2 | 65.5 | 640 |  |  | CC1(C)CC(NC(=S)Nc2cccc(C#N)c2)c2cc(Br)ccc2O1 (stereo unspecified)
16 | 62.1 |  | 6600 |  |  | CC1(C)CC(NC(=S)Nc2cccnc2)c2cc(F)ccc2O1 (stereo unspecified)
17 | 42.7 | 95.8 | 11400 |  |  | CC1(C)CC(N/C(=N/C#N)Nc2ccc(Cl)cc2)c2cc(Br)ccc2O1 (stereo unspecified)
18 | 10.7 | 74.3 | > 3000 |  |  | CC1(C)CC(NC(=S)Nc2ccc([N+](=O)[O-])cc2)c2cc(F)ccc2O1 (stereo unspecified)
19 | 15.8 | 66.2 | 600 |  |  | CC1(C)CC(NC(=S)Nc2cccc(C#N)c2)c2cc(Cl)ccc2O1 (stereo unspecified)
20 | 45.3 | 90.5 | 5200 |  |  | CC1(C)CC(N/C(=N/C#N)Nc2cccc(C#N)c2)c2cc(Br)ccc2O1 (stereo unspecified)
21 | 50.2 |  | 2800 |  |  | CC1(C)CC(NC(=S)Nc2cccnc2)c2cc(Cl)ccc2O1 (stereo unspecified)
22 | 44.3 |  | 3700 |  |  | CC1(C)CC(NC(=S)Nc2cccnc2)c2cc(Br)ccc2O1 (stereo unspecified)
23 |  |  | 350 |  |  | CC(N/C(=N\C#N)Nc1ccncc1)C(C)(C)C (racemic) [PINACIDIL ANHYDROUS]
24 | 16.1 | 80 | 2600 |  |  | CC1(C)CC(NC(=S)Nc2cccc(C#N)c2)c2cc(F)ccc2O1 (stereo unspecified)
